# M1 antag – antagonists of rat M1 muscarinic receptor | 64,000 compounds, 3.4% hits | B-score at 10 µM | CHO-M1 cells, Fluo-4 calcium, ACh EC80 antagonist mode; hits give low values;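 active = calcium fluorescence response, raw or row-and-column corrected B-score, differing from the plate sample mean either way at a set confidence level, mostly lower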
# Target sequence (P08482 whole entry, looked up): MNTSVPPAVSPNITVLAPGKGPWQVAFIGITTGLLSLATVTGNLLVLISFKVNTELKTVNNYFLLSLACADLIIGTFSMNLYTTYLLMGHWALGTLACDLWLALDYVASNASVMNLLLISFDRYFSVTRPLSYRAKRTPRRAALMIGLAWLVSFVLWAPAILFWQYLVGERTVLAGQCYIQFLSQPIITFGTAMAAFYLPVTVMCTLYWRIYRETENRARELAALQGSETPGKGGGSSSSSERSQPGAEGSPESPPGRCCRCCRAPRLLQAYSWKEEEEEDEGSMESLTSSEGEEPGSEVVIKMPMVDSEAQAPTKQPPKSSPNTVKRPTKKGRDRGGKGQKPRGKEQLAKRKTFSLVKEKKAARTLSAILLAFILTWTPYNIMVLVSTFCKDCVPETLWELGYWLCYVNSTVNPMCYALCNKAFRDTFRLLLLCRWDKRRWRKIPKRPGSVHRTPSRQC
# HEK293 NFkB inh – lowers PMA/ionomycin-induced NF-kB signal in HEK293 cells; AID 465; 62,000 compounds, 0.21% hits; inhibition, % at 3 µM; HEK-293 NF-kB luciferase reporter, luminescence;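 active = inhibition above the mean of all tested compounds plus 3 SD, cut at about 40% in these data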;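 note: 0% = stimulated DMSO wells and 100% = 10 µM reference inhibitor 5653914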
#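 Material: HEK-293 cells with stable firefly luciferase reporter driven by four HIV NF-kB elements / Also added: PMA plus ionomycin mix as NF-kB-activating stimulus / Compound dosing: 3 µM once, 0.30% DMSO / Times: 1 h pretreatment, 16 h stimulation, 37 °C / Signal: luminescence / Evaluation: per-plate % inhibition versus controls / Benchmarks: DMSO and 10 µM reference inhibitor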
# Jurkat viability – reduces viability or proliferation of Jurkat cells | Jurkat E6.1 viability, ATP luminescence, 48 h | AID 463 | 56,000 compounds, 1.2% hits | inhibition, % at 4 µM;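 active = inhibition above the mean inhibition of all tested compounds plus 3 SD, cut at about 28% in these data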
# M1 agonist – M1 muscarinic receptor agonism | 64,000 compounds, 3% hits | B-score at 10 µM | CHO-M1 cells, Fluo-4 calcium fluorescence, agonist mode; hits give high values | AID 626;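 active = fluorescence rise, raw or as B-score row- and column-corrected plate score, outside the 99.7% band of its plate's samples, either direction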
# D1 allo mod – allosterically modulates the human D1 dopamine receptor. P21728. HEK293 D1, CRE-luciferase, dopamine EC30 potentiation; actives deviate in either direction. B-score at 10 µM. 58,000 compounds, 5.9% hits;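 active = luminescence count or its row- and column-corrected plate score outside the 99.7% band of the plate's sample wells, on either side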
# hDAT+cocaine – modulates human dopamine transporter uptake under cocaine. LLC-PK1 hDAT cells, [14C]-dopamine uptake with cocaine IC80; actives deviate in either direction. B-score at 10 µM. 110,000 compounds, 1.3% hits. AID 449768;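 active = Z score or B-score, a plate-position-corrected score, falls beyond the plate's 99.7% confidence bounds, in either direction; inactive = both scores lie inside the 99.7% bounds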;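 note: scored against the spread of the other compound wells on the same plate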
# M1 antag confirm – M1 muscarinic receptor (rat) antagonism, confirmed; 1,700 compounds, 43% hits; calcium response (max-min fluorescence) at 10 µM; CHO-M1 cells, Fluo-4 calcium, ACh EC80 antagonism; hits give low values; shares compounds with M1 antag;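 active = calcium response below the same-plate mean of wells given acetylcholine alone at its 80%-effect dose, minus 3 SD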;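 note: raw fluorescence intensity difference in arbitrary instrument units and not normalized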
# mGluR4 antag – acts on human mGluR4 in M1 antagonist selectivity test; shares compounds with M1 antag; 1,700 compounds, 0.9% hits; AID 678; fluorescence response (max-min) at 10 µM; CHO-mGluR4 calcium flux, Fluo-4 fluorescence, glutamate EC80; hits give low values;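 active = fluorescence response below the plate's average for near-maximal glutamate wells, less 3 SD of those wells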;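 note: raw unnormalized fluorescence span taken in the window right after glutamate addition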
# * hit, by the source's call; nt = not tested or not shown. Most compounds without a hit are left out; they make up all but 7.6% or so of the library.
SMILES,M1 antag,HEK293 NFkB inh,Jurkat viability,M1 agonist,D1 allo mod,hDAT+cocaine,M1 antag confirm,mGluR4 antag
CCc1oc2ccccc2c1C(=O)CCN1CCCCC1,-7.1*,-3,0,0.19,-1.1,-2.1,196*,235
CCn1c(=O)cc(SCC(=O)N2CCN(C3CCCCC3)CC2)c2ccccc21,-5.1*,22,nt,-1.1,-0.046,0.045,256*,226
Nc1nnc(N2CCCCCC2)s1,0.5,9,nt,0.28,-0.76,0.61,nt,nt
COc1cc2nc(N3CCNCC3)nc(N)c2cc1OC,-1.4*,21,-1,0.58,0.41,0.45,663,183
COc1ccc(NC(=O)NCCN2C(=O)C3C4C=CC(C4)C3C2=O)cc1 (stereo not drawn),0.32,9,-7,-0.2,-0.19,0.78,nt,nt
CC(CN1CCCCC1)OC(=O)c1ccc2c(c1)OCO2 (stereo not drawn),-2.7*,-1,-2,1.1,-0.048,-0.24,457,221
COc1ccc(/C=N/NC(=O)c2ccc(Cn3cc([N+](=O)[O-])cn3)o2)cc1O,nt,nt,nt,nt,nt,0.1,nt,nt
Cc1ccc2ccc(S(=O)(=O)n3nc(C)cc3C)cc2c1,-2*,14,-4,-1.3,0.27,-0.87,443*,269
CCC(=O)c1ccc(OCC(=O)Nc2nn3cnnc3s2)cc1,-0.042,8,nt,0.6,-0.048,1.1,nt,nt
Clc1ccc(C2=CSC3=NCCN23)cc1Cl,-2.2*,7,-1,-0.22,-0.5,-0.61,535,241
C#CCOCCOCCOCCNc1nc(N2CCN(C(=O)[C@H](CCC(=O)O)n3cc(C(N)Cc4ccc(O)cc4)nn3)CC2)nc(N2CCN(C(=O)[C@H](CCC(=O)O)n3cc(C(N)Cc4ccc(O)cc4)nn3)CC2)n1 (stereo partly drawn),nt,nt,nt,nt,nt,-0.93,nt,nt
CCCCC(=NCCO)C1=C(O)C(C(=O)OC)C(C)(C)CC1=O (stereo not drawn),-3.5*,14,1,-0.035,-0.22,-1.6,674,202
C=CCSc1nnc2c(n1)OC(c1cccnc1)N(C(C)=O)c1ccccc1-2 (stereo not drawn),-4.2*,13,-6,-0.53,nt,0.43,373*,224
COC(=O)\C(C(C)=O)=C(/C=C/C=C/N(C)C)N(C)C,-2.4*,6,9,0.32,-0.43,-0.83,599,263
C=CCSc1nnc2c(n1)OC(c1cccnc1)Nc1ccccc1-2 (stereo not drawn),-0.06,6,-5,-0.53,0.47,-0.3,nt,nt
Cc1ccc(SCc2[nH]nc3c2C2(CCSCC2)C(C#N)=C(N)O3)cc1,0.87,-2,0,-1.6,nt,-0.17,nt,nt
O=C1c2ccccc2CN1CCNS(=O)(=O)c1ccc(Cl)cc1,-1.8*,1,-4,-0.063,0.23,-0.032,674,261
Cc1ccc(NC(=O)Cn2cccc2)c(Br)c1,-2.9*,10,-11,0.37,-1.3,-0.62,566,247
CCC(SC1=NCCS1)C(=O)Nc1nnc(-c2ccccc2OC)s1 (stereo not drawn),nt,nt,nt,nt,nt,-0.13,nt,nt
CC1=CC=CN2CC(O)CN=C12 (stereo not drawn),0.44,nt,nt,-0.036,nt,nt,nt,nt
N=c1c(C(=O)NCc2ccco2)cc2c(=O)n3ccccc3nc2n1Cc1ccccc1,-3*,20,8,-0.083,-0.076,2.1,589*,206
CN1C(=S)SC(/[N+]([O-])=C\c2cccs2)C1(C)C (stereo not drawn),-8*,12,9,0.68,-7.5*,-0.62,610,243
CCOc1ccc(OC(=O)c2cccnc2)cc1,0.34,2,6,-0.68,nt,0.61,nt,nt
Cn1c(N2CCN(c3ccccn3)CC2)nc2c1c(=O)n(Cc1ccc(Cl)cc1)c(=O)n2C,-2.2*,nt,nt,0.71,nt,-0.23,619,250
CCOC(=O)N1CCN(C(=O)CN2C(=O)COc3ccc(C(C)(C)C)cc32)CC1,0.0023,7,2,0.0079,0.87,0.27,nt,nt
